High-throughput results from PubChem BioAssay.
A selection: hits, their analogues and other compounds. The true share with any hit is near 1.9%.
PLCb3 inh – human PLC-beta3 inhibitors, primary screen, biochemical, fluorescence; Purified PLC-beta3, fluorogenic substrate; inhibition, % at 12.2 µM; 370,000 compounds, 0.18% hits; in the data active = inhibition above about 11%
HGIII-sPLA2 inh – human group III sPLA2 inhibitors, primary screen, biochemical, QFRET, BODIPY PC-A2 liposome substrate. Group 3 secretory phospholipase A2 (Homo sapiens), Q9NZ20. QFRET BODIPY PC-A2 liposome hydrolysis, fluorescence. inhibition, % at 12.2 µM. 370,000 compounds, 0.56% hits;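 active = inhibition above mean plus 3 SD of compounds lying within the high and low control bounds, cut at about 19% in these data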
PLCg1 inh – PLC-gamma1 enzyme inhibitors, primary screen, biochemical, fluorescence, purified enzyme; fluorogenic substrate; inhibition, % at 12.2 µM; 370,000 compounds, 0.84% hits; in the data active = inhibition above about 9.5%
Target sequence (P19174 whole entry, looked up): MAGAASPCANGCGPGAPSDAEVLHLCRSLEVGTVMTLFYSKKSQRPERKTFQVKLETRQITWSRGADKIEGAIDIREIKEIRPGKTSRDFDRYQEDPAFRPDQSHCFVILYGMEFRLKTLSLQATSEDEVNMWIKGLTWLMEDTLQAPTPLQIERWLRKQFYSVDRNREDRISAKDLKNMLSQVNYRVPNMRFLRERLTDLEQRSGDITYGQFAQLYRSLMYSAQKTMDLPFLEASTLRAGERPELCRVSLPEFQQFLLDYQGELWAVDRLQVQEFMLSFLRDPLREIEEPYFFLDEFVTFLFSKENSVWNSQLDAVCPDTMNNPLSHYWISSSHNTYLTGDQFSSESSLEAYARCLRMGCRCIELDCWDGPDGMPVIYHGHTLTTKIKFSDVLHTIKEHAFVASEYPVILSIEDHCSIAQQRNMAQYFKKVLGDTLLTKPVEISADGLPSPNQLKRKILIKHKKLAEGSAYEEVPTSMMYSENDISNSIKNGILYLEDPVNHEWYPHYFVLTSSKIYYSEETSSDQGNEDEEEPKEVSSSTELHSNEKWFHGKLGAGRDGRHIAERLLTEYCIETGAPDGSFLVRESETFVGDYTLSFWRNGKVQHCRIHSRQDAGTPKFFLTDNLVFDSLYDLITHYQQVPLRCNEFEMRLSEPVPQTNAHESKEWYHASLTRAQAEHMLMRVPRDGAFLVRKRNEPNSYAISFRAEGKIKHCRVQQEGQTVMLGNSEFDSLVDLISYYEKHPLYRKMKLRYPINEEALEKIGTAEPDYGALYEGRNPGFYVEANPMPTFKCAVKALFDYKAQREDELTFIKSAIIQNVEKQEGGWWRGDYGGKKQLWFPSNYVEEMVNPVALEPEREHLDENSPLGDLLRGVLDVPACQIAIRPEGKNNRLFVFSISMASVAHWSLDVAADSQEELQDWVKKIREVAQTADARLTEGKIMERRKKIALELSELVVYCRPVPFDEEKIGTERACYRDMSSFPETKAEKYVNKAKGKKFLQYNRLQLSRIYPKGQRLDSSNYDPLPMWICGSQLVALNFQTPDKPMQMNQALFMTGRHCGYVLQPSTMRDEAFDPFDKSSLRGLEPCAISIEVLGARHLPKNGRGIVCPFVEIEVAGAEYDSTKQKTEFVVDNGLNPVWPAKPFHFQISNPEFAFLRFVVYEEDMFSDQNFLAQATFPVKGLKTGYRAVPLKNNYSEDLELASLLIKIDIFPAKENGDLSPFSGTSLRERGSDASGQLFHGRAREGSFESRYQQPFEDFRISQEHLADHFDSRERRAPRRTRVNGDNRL
TbMetRS inhib – T. brucei MetRS inhibitors, primary screen, biochemical, luminescence; purified T. brucei MetRS, ATP depletion, Kinase-Glo luminescence; inhibition, % at 11.9 µM; 360,000 compounds, 0.4% hits; AID 624268, 2012;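 active = inhibition above a per-plate cutoff of the control wells' mean inhibition plus 3 SD, cut at about 5.5% in these data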
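Dosing: 11.9 µM compound single dose, 0.9% DMSO; Assay system: purified T. brucei MetRS enzyme; Measured by: Kinase-Glo luciferase luminescence reporting remaining unconsumed ATP; Schedule: 15 min plus 2 h at 25 °C.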
hGIII sPLA2 conf – human group III sPLA2 inhibitors, confirmation, biochemical, QFRET, triplicate | shares compounds with HGIII-sPLA2 inh | recombinant hGIII-sPLA2, BODIPY PC-A2 QFRET fluorescence | inhibition, % at 12.2 µM | 2,000 compounds, 34% hits | AID 743280, 2014;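 active = mean inhibition across triplicates above the hit cutoff set in the earlier primary screen, cut at about 19% in these data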
BODIPY interf – 535nm fluorescence optical interference, confirmation, artefact control for HGIII-sPLA2 inhibitor project, biochemical, QFRET; shares compounds with HGIII-sPLA2 inh; BODIPY FL product fluorescence interference; inhibition, % at 12.2 µM; 2,000 compounds, 8.5% hits;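 active = average inhibition above the solvent-only control mean plus 3 SD, cut at about 6% in these data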
BODIPY interf DR – 535nm fluorescence optical interference, dose response, artefact control for HGIII-sPLA2 inhibitor project, biochemical, QFRET | shares compounds with HGIII-sPLA2 inh | BODIPY FL product fluorescence interference, cell-free | IC50, µM | 240 tested, under 10 active;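 active = IC50 at or below 10 µM; inactive = IC50 above 10 µM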
Numbers stand for hits.

For CC(=O)NCC1=C(c2ccc(S(C)(=O)=O)cc2)C[C@@H]2CC[C@H]1N2CCOc1ccccc1 the results were PLCb3 inh inactive, HGIII-sPLA2 inh inactive and PLCg1 inh inactive.
CCOP(=O)(OCC)C1(O)C(=O)Nc2ccccc21 (stereo unspecified) was read as PLCb3 inh inactive, HGIII-sPLA2 inh inactive, PLCg1 inh inactive and TbMetRS inhib inactive.
CCc1ccc(/C=C(/C#N)C(N)=S)cc1 was read as PLCb3 inh inactive, HGIII-sPLA2 inh 24, PLCg1 inh inactive, TbMetRS inhib inactive, hGIII sPLA2 conf 29, BODIPY interf inactive and BODIPY interf DR inactive.
Screening Nc1ccc(-c2ccc(N)cc2)cc1 returned PLCb3 inh inactive, HGIII-sPLA2 inh 19, PLCg1 inh inactive, TbMetRS inhib inactive, hGIII sPLA2 conf inactive and BODIPY interf inactive.
Screening COc1ccccc1N1CCN(Cc2ccc(F)cc2)CC1 returned PLCb3 inh inactive, HGIII-sPLA2 inh inactive, PLCg1 inh inactive and TbMetRS inhib inactive.
`c1ccc(Cc2cnc(N3CCNCC3)nc2)cc1` gave PLCb3 inh inactive, HGIII-sPLA2 inh 25, PLCg1 inh inactive, hGIII sPLA2 conf inactive and BODIPY interf inactive.
For COc1cccc(C(=O)NCCN2CCC3(CC2)C(=O)NCN3c2ccccc2)c1 the results were PLCb3 inh inactive, HGIII-sPLA2 inh inactive and PLCg1 inh inactive.
For CC1CC2(C)C(CCC3C2CCC2(C)C(OP(=O)(N4CC4)N4CC4)CCC32)CC1=O (stereo unspecified) the results were PLCb3 inh inactive, HGIII-sPLA2 inh 25, PLCg1 inh inactive, TbMetRS inhib inactive, hGIII sPLA2 conf inactive and BODIPY interf inactive.
`O=C1CC(c2ccccc2)CN1` (stereo unspecified) gave PLCb3 inh inactive, HGIII-sPLA2 inh 24, PLCg1 inh inactive, TbMetRS inhib inactive, hGIII sPLA2 conf inactive and BODIPY interf inactive.
CN(C)c1ccc(-[n+]2c(-c3ccccc3)cc(-c3ccccc3)cc2-c2ccccc2)cc1 was read as PLCb3 inh inactive, HGIII-sPLA2 inh 22, PLCg1 inh inactive, TbMetRS inhib inactive, hGIII sPLA2 conf 27 and BODIPY interf inactive.
COc1ccccc1N1CCN(Cc2ccc(Cl)cc2Cl)CC1 was read as PLCb3 inh inactive, HGIII-sPLA2 inh 21, PLCg1 inh inactive, TbMetRS inhib inactive, hGIII sPLA2 conf inactive and BODIPY interf inactive.
O=C1NC(=S)NC(=O)C1c1ccccc1 was read as PLCb3 inh inactive, HGIII-sPLA2 inh inactive, PLCg1 inh inactive and TbMetRS inhib inactive.
Screening N#Cc1ccc2nc(-c3ccc(CN4CCC(n5nnc6ccccc65)CC4)cc3)c(-c3ccccc3)nc2c1 returned PLCb3 inh inactive, HGIII-sPLA2 inh inactive and PLCg1 inh inactive.
For Clc1cccc(N2CCNCC2)c1Cl the results were PLCb3 inh inactive, HGIII-sPLA2 inh 25, PLCg1 inh inactive, TbMetRS inhib inactive, hGIII sPLA2 conf inactive and BODIPY interf inactive.
For C[C@]12CCC3C(CC[C@H]4C[C@H](O)CC[C@]34C)C1CC(=O)[C@@H]2O (stereo partly specified) the results were PLCb3 inh inactive, HGIII-sPLA2 inh inactive, PLCg1 inh inactive and TbMetRS inhib inactive.
Screening c1ccc2c3c([nH]c2c1)CNCC3 returned PLCb3 inh inactive, HGIII-sPLA2 inh 24, PLCg1 inh inactive, TbMetRS inhib inactive, hGIII sPLA2 conf inactive and BODIPY interf inactive.
`C=CCN1CC[C@]23c4c5ccc(O)c4OC2C(=O)CC[C@@]3(O)[C@H]1C5` (stereo partly specified) gave PLCb3 inh inactive, HGIII-sPLA2 inh inactive and PLCg1 inh inactive.
c1cnc(N2CCNCC2)nc1 was read as PLCb3 inh inactive, HGIII-sPLA2 inh inactive, PLCg1 inh inactive and TbMetRS inhib inactive.
For Cc1cc(C(=O)N=Nc2c(O)n(C)c3ccccc23)c(C)o1 the results were PLCb3 inh inactive, HGIII-sPLA2 inh 23, PLCg1 inh inactive, TbMetRS inhib inactive, hGIII sPLA2 conf inactive and BODIPY interf inactive.
Screening Cc1cc(O)c2c(c1)C(=O)[C@@]13C(=C2O)C(=O)[C@H]2C(O)[C@@H]1[C@H]1C(O)[C@@H]3C(=O)C3=C(O)c4c(O)cc(C)cc4C(=O)[C@@]312 (stereo partly specified) returned PLCb3 inh inactive, HGIII-sPLA2 inh inactive and PLCg1 inh inactive.
`O=C(NCCN1CCC2(CC1)C(=O)NCN2c1ccccc1)c1cccnc1Cl` gave PLCb3 inh inactive, HGIII-sPLA2 inh inactive and PLCg1 inh inactive.
CCC(=NCc1ccco1)c1c(O)n(C)c(=O)n(C)c1=O was read as PLCb3 inh inactive, HGIII-sPLA2 inh 20, PLCg1 inh inactive, TbMetRS inhib inactive, hGIII sPLA2 conf inactive and BODIPY interf inactive.
For CCC(=NCCc1ccccc1)c1c(O)n(C)c(=O)n(C)c1=O the results were PLCb3 inh inactive, HGIII-sPLA2 inh inactive, PLCg1 inh inactive and TbMetRS inhib inactive.
Screening CCOP(=O)(OCC)C1(C(=O)O)CCCC1 returned PLCb3 inh inactive, HGIII-sPLA2 inh 24, PLCg1 inh inactive, TbMetRS inhib inactive, hGIII sPLA2 conf inactive and BODIPY interf inactive.
Screening C[C@@H]1CNCCN1c1ccc(N2CC[C@H](O)C2)c(C#N)c1 returned PLCb3 inh inactive, HGIII-sPLA2 inh inactive and PLCg1 inh inactive.
Screening c1ccc(-c2cc(-c3ccccc3)[n+](-c3ccccc3)c(-c3ccccc3)c2)cc1 returned PLCb3 inh inactive, HGIII-sPLA2 inh inactive, PLCg1 inh inactive and TbMetRS inhib inactive.
Screening O=C1CN=C(c2ccccc2F)c2cc(Cl)ccc2N1 returned PLCb3 inh inactive, HGIII-sPLA2 inh 19, PLCg1 inh inactive, TbMetRS inhib inactive, hGIII sPLA2 conf inactive and BODIPY interf inactive.
O=c1[nH]c(=S)n(C2CC2)c(O)c1/C=N/Nc1ccccc1 was read as PLCb3 inh inactive, HGIII-sPLA2 inh 22, PLCg1 inh inactive, TbMetRS inhib inactive, hGIII sPLA2 conf inactive and BODIPY interf inactive.
For CC(C)(C)NC(=O)CN1C(=O)[C@@H](Cc2c[nH]c3ccccc23)N=C(c2ccccc2)c2ccccc21 the results were PLCb3 inh inactive, HGIII-sPLA2 inh inactive and PLCg1 inh inactive.
